The values below come from ChEMBL document CHEMBL3232886, “C-17 lactam-bearing limonoids from the twigs and leaves of Amoora tsangii” (J Nat Prod, 2014).

The source made the active and inactive calls. The rule behind the calls is not given here.

Series [1] deals with Nuclear factor NF-kappa-B complex (Homo sapiens) (UniProt Q00653+P19838+Q04206). Nature of the series: Inhibition of NF-kappaB in human HepG2 cells assessed as inhibition of TNF-alpha-induced luciferase reporter gene expression at 10 uM preincubated for 1 hr followed by TNF-alpha stimulation measured after 4 hrs relative to control. It is filed as cell-based. The procedure, abridged: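 HepG2 cells stably carrying an NF-κB-luciferase reporter, grown in DMEM with 10% FBS and penicillin/streptomycin at 37 °C, 5% CO2. Seeded overnight at 5 × 10^4 cells/well (24-well), preincubated 1 h with compound at 10 μM, then stimulated with TNFα (10 ng/mL) for 4 h. Luciferase activity read in cell lysates; mean ± SEM, n = 3.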
Chain of Nuclear factor NF-kappa-B complex (Homo sapiens) (P19838 whole entry, looked up): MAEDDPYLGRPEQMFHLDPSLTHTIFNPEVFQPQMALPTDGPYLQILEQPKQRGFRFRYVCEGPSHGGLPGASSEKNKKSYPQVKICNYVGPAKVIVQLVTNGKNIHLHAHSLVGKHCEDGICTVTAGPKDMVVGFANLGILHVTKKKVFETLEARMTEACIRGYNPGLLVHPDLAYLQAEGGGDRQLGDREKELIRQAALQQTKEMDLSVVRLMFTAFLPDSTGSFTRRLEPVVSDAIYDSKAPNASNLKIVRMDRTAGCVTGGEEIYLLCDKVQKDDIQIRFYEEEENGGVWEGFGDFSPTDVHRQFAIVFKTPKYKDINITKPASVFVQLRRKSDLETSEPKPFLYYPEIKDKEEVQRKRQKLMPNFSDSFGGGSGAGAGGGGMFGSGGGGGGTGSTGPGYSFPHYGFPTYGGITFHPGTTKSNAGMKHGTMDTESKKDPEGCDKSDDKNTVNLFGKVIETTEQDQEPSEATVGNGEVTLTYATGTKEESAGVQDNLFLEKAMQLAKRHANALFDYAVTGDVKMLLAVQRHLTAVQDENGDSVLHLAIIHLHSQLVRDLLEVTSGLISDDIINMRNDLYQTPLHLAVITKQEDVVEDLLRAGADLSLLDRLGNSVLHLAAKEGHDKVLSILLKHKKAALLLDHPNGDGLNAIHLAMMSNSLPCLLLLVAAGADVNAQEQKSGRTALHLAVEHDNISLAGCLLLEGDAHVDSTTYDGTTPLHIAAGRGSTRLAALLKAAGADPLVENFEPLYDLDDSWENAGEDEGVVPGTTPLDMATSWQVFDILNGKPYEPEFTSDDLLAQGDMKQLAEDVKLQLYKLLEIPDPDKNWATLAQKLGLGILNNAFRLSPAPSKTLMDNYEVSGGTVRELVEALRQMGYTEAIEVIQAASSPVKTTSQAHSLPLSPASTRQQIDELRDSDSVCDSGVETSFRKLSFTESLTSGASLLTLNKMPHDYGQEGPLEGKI
Chain of Nuclear factor NF-kappa-B complex (Homo sapiens) (Q00653 whole entry, looked up): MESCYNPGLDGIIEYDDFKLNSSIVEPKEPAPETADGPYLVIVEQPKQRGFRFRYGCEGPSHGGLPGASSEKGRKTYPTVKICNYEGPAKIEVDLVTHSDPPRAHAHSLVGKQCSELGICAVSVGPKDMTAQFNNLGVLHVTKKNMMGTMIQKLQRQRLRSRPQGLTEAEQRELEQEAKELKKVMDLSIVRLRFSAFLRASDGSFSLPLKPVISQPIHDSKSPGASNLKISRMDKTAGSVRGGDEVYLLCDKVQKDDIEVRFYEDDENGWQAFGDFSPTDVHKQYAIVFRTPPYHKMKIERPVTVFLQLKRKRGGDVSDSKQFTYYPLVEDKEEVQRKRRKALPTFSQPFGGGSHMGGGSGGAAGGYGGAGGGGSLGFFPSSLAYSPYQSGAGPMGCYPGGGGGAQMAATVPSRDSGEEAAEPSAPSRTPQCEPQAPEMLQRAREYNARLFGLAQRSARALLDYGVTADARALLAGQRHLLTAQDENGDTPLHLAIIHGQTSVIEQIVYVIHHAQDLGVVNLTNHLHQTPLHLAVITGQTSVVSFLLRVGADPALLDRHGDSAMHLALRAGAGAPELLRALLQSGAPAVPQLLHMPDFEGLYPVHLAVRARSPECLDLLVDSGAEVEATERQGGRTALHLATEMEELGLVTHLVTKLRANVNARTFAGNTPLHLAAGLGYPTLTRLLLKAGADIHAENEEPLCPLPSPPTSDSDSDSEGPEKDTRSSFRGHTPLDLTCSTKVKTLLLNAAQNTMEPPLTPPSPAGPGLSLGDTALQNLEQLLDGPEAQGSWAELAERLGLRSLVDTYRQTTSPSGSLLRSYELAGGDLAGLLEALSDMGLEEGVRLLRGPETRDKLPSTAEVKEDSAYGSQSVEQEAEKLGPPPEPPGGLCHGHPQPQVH
Chain of Nuclear factor NF-kappa-B complex (Homo sapiens) (Q04206 whole entry, looked up): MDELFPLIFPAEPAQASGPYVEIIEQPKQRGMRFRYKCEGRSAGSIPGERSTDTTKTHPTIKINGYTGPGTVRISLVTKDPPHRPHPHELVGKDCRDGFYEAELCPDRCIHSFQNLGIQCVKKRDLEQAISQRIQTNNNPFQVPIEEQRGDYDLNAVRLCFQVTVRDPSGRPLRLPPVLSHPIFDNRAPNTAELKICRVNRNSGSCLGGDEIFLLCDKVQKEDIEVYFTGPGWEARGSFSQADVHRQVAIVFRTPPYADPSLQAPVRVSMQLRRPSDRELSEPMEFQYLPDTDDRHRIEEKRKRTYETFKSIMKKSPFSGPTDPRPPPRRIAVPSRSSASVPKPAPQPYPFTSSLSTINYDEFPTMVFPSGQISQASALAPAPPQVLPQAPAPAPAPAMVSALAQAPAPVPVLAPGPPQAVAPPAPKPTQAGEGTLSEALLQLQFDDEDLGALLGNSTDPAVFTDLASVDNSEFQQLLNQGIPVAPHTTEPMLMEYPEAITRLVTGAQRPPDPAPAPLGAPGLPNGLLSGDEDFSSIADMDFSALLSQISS
(Reporter assays use an easily measured gene product as a stand-in for the process of interest.)

The next series has as its system HepG2. The series can be described thus: Cytotoxicity against human HepG2 cells at 10 uM. The following applies: hepg2, 10 µM. In kind it is cell-based.

With `C=C1[C@@H]([C@@]2(C)C=CC(=O)OC(C)(C)[C@@H]2CC(=O)OC)[C@@H](OC(C)=O)[C@H](OC(=O)c2ccccc2)[C@@]2(C)[C@H](C3=CC(=O)NC3)C[C@H]3O[C@]132` (relative stereo), the inhibition entry in series [1] is “inactive”. Further, in the series on HepG2, the Activity result is “Non-toxic”.

Consider `C=C1[C@@H]([C@@]2(C)C=CC(=O)OC(C)(C)[C@@H]2CC(=O)OC)[C@@H](OC(C)=O)[C@H](OC(=O)C(C)CC)[C@@]2(C)[C@H](C3=CC(=O)NC3)C[C@H]3O[C@]132` (stereo not given in full), for which, in series [1], the inhibition was 64%. Further, the Activity entry in the series with HepG2 is listed as “Non-toxic”.

For the molecule `C=C1[C@@H]([C@@]2(C)C=CC(=O)OC(C)(C)[C@@H]2CC(=O)OC)[C@@H](OC(C)=O)[C@H](OC(=O)c2ccccc2)[C@@]2(C)[C@H](C3=CCNC3=O)C[C@H]3O[C@]132` (relative stereo), the inhibition result in series [1] was “inactive”. Besides, the Activity entry in the series with HepG2 is on record as “Non-toxic”.

In the case of `C=C1[C@@H]([C@@]2(C)C=CC(=O)OC(C)(C)[C@@H]2CC(=O)OC)[C@@H](OC(C)=O)[C@H](OC(=O)c2ccccc2)[C@@]2(C)[C@H](C3=CCN(C)C3=O)C[C@H]3O[C@]132`, the inhibition entry in series [1] was “inactive”. Besides, the Activity result in the series on HepG2 was “Non-toxic”.

As for `C=C1[C@@H]([C@@]2(C)C=CC(=O)OC(C)(C)[C@@H]2CC(=O)OC)[C@@H](OC(C)=O)[C@H](OC(=O)C(C)CC)[C@@]2(C)[C@H](C3=CCNC3=O)C[C@H]3O[C@]132` (stereo not given in full), the inhibition entry in series [1] is “inactive”. The Activity entry with HepG2 is given as “Non-toxic”.

What is called inhibition is the drop in the measured response relative to a control, in per cent.
